According to ChEMBL document CHEMBL4428045, “Antioxidant properties of thio-caffeine derivatives: Identification of the newly synthesized 8-[(pyrrolidin-1-ylcarbonothioyl)sulfanyl]caffeine as antioxidant and highly potent cytoprotective agent” (Bioorg Med Chem Lett, 2016):
Active and inactive are the calls of the source. The calls are words filed in the database; no cut-off is given here.

How the values were obtained:
[1] = Antioxidant activity assessed as ferric ion reducing activity using Fe3+(CN-)6 at 0.025 to 0.1 mg/ml incubated for 20 mins by spectrophotometric analysis relative to trolox; format: functional; set-up: scale not given: the % may be the effect or the level left
[2] = Antioxidant activity assessed as DPPH radical scavenging activity at 0.1 mg/ml incubated for 30 mins in dark by spectrophotometric analysis relative to BHT; format: functional
[3] = Antioxidant activity assessed as ferric ion reducing activity using Fe3+(CN-)6 at 0.025 to 0.1 mg/ml incubated for 20 mins by spectrophotometric analysis relative to BHT; format: functional
[4] = Antioxidant activity assessed as DPPH radical scavenging activity at 0.1 mg/ml incubated for 30 mins in dark by spectrophotometric analysis relative to trolox; format: functional
[5] = Hemolytic activity in human erythrocytes at 0.1 mg/ml incubated for 60 mins by spectrophotometric analysis; format: ADME, cell-based, Erythrocyte; settings: read-out: Activity
In short: (§1)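 RBCs were incubated with compound for 60 min. Haemolysis below 5% was taken as not significant.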

[6] = Metal chelating activity of the compound assessed as inhibition of Fe2+-ferrozine complex formation incubated for 10 mins by spectrophotometric analysis; format: functional
[7] = test system: Erythrocyte; experiment: Hemolytic activity in human erythrocytes assessed as change in cell shape by measuring discocytes level at 0.1 mg/ml incubated for 60 mins by […]; format: ADME, cell-based; settings: 1 h
[8] = Induction of hemolysis in human erythrocytes assessed as effect on osmotic resistance at 0.1 mg/ml incubated for 60 mins by erythrocyte osmotic fragility assay; format: cell-based; settings: 1 h
In short: (§2)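 After 60 min of compound treatment, RBC osmotic resistance was expressed as %NaCl and compared with untreated control cells (p < 0.05).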

[9] = test system: Erythrocyte; experiment: Cytoprotection against AAPH-induced haemolysis in human erythrocytes at 0.01 to 1 mg/l pre-incubated for 20 mins before 60 mM AAPH addition for 4 hrs by spectrophotometric analysis; format: functional; settings: in the assay text read “0.025 to 0.1 mg/ml” for “0.01 to 1 mg/l”
In short: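 Human erythrocytes (RBCs) pre-incubated 20 min with compound or the standards Trolox and BHT, then challenged with 60 mM AAPH to induce free-radical haemolysis. Data are means SD (n = 4), with significance set at p < 0.05.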

[10] = Antioxidant activity assessed as DPPH radical scavenging activity at 0.025 to 0.1 mg/ml incubated for 30 mins in dark by spectrophotometric analysis; format: functional
[11] = test system: Erythrocyte; experiment: Hemolytic activity in human erythrocytes assessed as echinocytes/spherocytes formation incubated for 60 mins by microscopic analysis; format: ADME, cell-based; settings: 1 h
In short: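 RBCs were incubated with compound for 60 min, and cell morphology was then assessed by optical microscopy for echinocytes, spherocytes and RBC ghosts.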

[12] = Hemolytic activity in human erythrocytes at 0.025 mg/ml incubated for 60 mins by spectrophotometric analysis; format: ADME, cell-based, Erythrocyte; settings: read-out: Activity; in short: as §1
[13] = Induction of hemolysis in human erythrocytes assessed as reduction in osmotic resistance at 0.1 mg/ml incubated for 60 mins by erythrocyte osmotic fragility assay relative to NaCl (reference value: 0.451%); format: cell-based; set-up: scale not given: the % may be the effect or the level left; settings: 1 h; in short: as §2
[14] = Hemolytic activity in human erythrocytes at 0.05 mg/ml incubated for 60 mins by spectrophotometric analysis; format: ADME, cell-based, Erythrocyte; settings: read-out: Activity; in short: as §1
[15] = Induction of hemolysis in human erythrocytes assessed as change in RBC shape by measuring echinocytes and spherocytes level at 0.1 mg/ml preincubated for 60 mins followed by AAPH induction measured after 4 hrs by […]; format: cell-based
[16] = Antioxidant activity assessed as ferric ion reducing activity using Fe3+(CN-)6 incubated for 20 mins by spectrophotometric analysis; format: functional
[17] = Antioxidant activity assessed as DPPH radical scavenging activity incubated for 30 mins in dark by spectrophotometric analysis; format: functional
[18] = Antioxidant activity assessed as ferric ion reducing activity using Fe3+(CN-)6 at 0.1 mg/ml incubated for 20 mins by spectrophotometric analysis relative to BHT; format: functional
[19] = Antioxidant activity assessed as ferric ion reducing activity using Fe3+(CN-)6 at 0.1 mg/ml incubated for 20 mins by spectrophotometric analysis relative to trolox; format: functional; set-up: scale not given: the % may be the effect or the level left

| Structure (SMILES) | hemolysis at 1 h, 0.1 mg/ml [5] | Activity [6] | Activity [7] | Activity [8] | Activity [9] | Activity [10] | further results |
| --- | --- | --- | --- | --- | --- | --- | --- |
| CC(C)Sc1nc2c(c(=O)n(C)c(=O)n2C)n1C | 0 to 5% | inactive | Non-Toxic | Non-Toxic | 10% |  | Activity [1]: 38%; Activity [2]: Active; Activity [3]: Active; Activity [4]: 34% |
| Cn1c(=O)c2c(nc(SC(C)(C)C)n2C)n(C)c1=O | 0 to 5% | inactive | Non-Toxic | Non-Toxic | inactive | < 10% |  |
| CCSc1nc2c(c(=O)n(C)c(=O)n2C)n1C | 0 to 5% | inactive | Non-Toxic | Non-Toxic | 10% | < 10% |  |
| Cn1c(=S)c2c(ncn2C)n(C)c1=S | 0 to 5% | inactive | Non-Toxic | Non-Toxic | Active | < 10% |  |
| Cc1c(C)c2c(c(C)c1O)CCC(C)(C(=O)O)O2 (centres undefined) |  |  |  |  | Active |  |  |
| Cn1c(=S)c2c(ncn2C)n(C)c1=O | 0 to 5% | inactive | Non-Toxic | Non-Toxic | Active | < 10% |  |
| CCCSc1nc2c(c(=O)n(C)c(=O)n2C)n1C | 0 to 5% | inactive | Non-Toxic | Non-Toxic | inactive | < 10% |  |
| Cn1c(=O)c2c(nc(Sc3ccccc3)n2C)n(C)c1=O | 57.2% | inactive |  | Toxic | inactive | < 10% | Activity [11]: Toxic; hemolysis at 1 h, 0.025 mg/ml [12]: < 5%; Activity [13]: 0.488%; hemolysis at 1 h, 0.05 mg/ml [14]: 26.9%; Activity [15]: Toxic |
| Cc1cc(C(C)(C)C)c(O)c(C(C)(C)C)c1 |  |  |  |  |  |  | Activity [16]: Active; Activity [4]: Active |
| CSc1nc2c(c(=O)n(C)c(=O)n2C)n1C | 0 to 5% | inactive | Non-Toxic | Non-Toxic | 10% | < 10% |  |
| Cn1c(=O)c2c(ncn2C)n(C)c1=O [CAFFEINE] | 0 to 5% | inactive | Non-Toxic | Non-Toxic | 10% | < 10% |  |
| Cn1c(=O)c2c(nc(SC(=S)N3CCCC3)n2C)n(C)c1=O | 0 to 5% | inactive | Non-Toxic | Non-Toxic | Active |  | Activity [16]: Dose-dependent effect; Activity [4]: 67%; Activity [17]: Dose-dependent effect; Activity [18]: Active; Activity [19]: 65% |
